Results from paper PMC12461606 (RSC Chemical Biology, 2025).

Experiments:
A. thaliana = test: Herbicidal activity assay on soil-grown A. thaliana; format: in vivo, Arabidopsis thaliana; settings: for pre-emergent inhibition: pre-emergence treatment; for pre-emergent inhibition / post-emergent inhibition: assessed on day 16; for post-emergent inhibition: treatments three and six days after germination
Summary of the method: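 Test compounds were applied to A. thaliana across 125 μM–2 mM, either pre-emergence or post-emergence.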

[1] = test system: Wild type A. thaliana (WT); test: Dicamba tolerance trait test, wild type plants; format: in vivo, Arabidopsis thaliana; settings: sprayed at 500 μM
Summary of the method: (§1)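 Wild-type plants or a homozygous dicamba-tolerant transgenic line (DMOc) were sprayed with test compound or the parent acid at 500 μM.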

[2] = test system: transgenic line of A. thaliana, modified with a synthetic dicamba monooxygenase from Stenotrophomonas maltophilia; test: Dicamba tolerance trait test, dicamba-tolerant transgenic line; format: in vivo, Arabidopsis thaliana; settings: sprayed at 500 μM, DMOc line
Summary of the method: as §1

[3] = HPLC determination of dicamba formation in water; format: physicochemical; settings: for % Dicamba: integration of dicamba as percentage of all peaks at 220 nm

Compound	relative post-emergent herbicidal efficacy among conjugates (A. thaliana; post-emergence, comparison between carbohydrate conjugates (Fig. 5))	growth effect on wild-type [1]	growth effect on dicamba-tolerant transgenic line [2]	% Dicamba ([3]; 1 day) [%]	% Dicamba ([3]; 7 days) [%]	% Dicamba ([3]; 28 days) [%]	relative stability to hydrolysis among glucose isomers 1–5 ([3]; HPLC)	pre-emergent inhibition (A. thaliana; 125 μM)	post-emergent inhibition (A. thaliana; 125 μM)	post-emergent inhibition (A. thaliana; 500 μM)	pre-emergent inhibition (A. thaliana; 1 mM)
6-O-dicamba-D-glucose [Compound 2]	most active	herbicidal	no growth symptoms	0.1	0.1	0.5	most stable	–	–	–	–
COc1c(Cl)ccc(Cl)c1C(=O)O [Dicamba, 3,6-dichloro-2-methoxybenzoic acid]	–	herbicidal	no growth symptoms	–	–	–	–	weak	moderate	strong	strong
